Measured values reported in publication PMC9716260 (Cancer Discovery, 2022).

Columns and labels:
BRG1/BRM = assay: Immunoblot for BRG1/BRM and cleaved PARP in degrader-treated neurospheres; assay type: cell-based, human
How it was run: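 BT869, HSJD-DIPG007 and SU-DIPGXIIIP* neurospheres were collected 24, 48 and 72 h after rising degrader concentrations; SU-DIPGXIIIP* was also collected at 6 h. SU-DIPGXIIIP* gave nuclear extracts; the other two gave whole-cell lysates in NP-40/deoxycholate/SDS buffer with protease and phosphatase inhibitors. Blots were blocked in 5% milk/TBST, then BRG1, BRM, PARP, cleaved PARP, GAPDH and H3 antibodies at 1:1,000 overnight at 4°C, then HRP secondary 1 h at RT, then ECL.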

[1] = test system: BRG1 binding sites in BT869 (H3.3K27M-glioma) neurospheres; assay: ATAC-seq chromatin accessibility in drug-treated BT869 neurospheres; assay type: cell-based, human; details: BT869, 1 μmol/L, 24 and 48 hours
How it was run: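 BT869 neurospheres were exposed to DMSO or 1 μmol/L BRG1/BRM inhibitor or degrader and collected 24 or 48 h later without FACS enrichment of viable cells. Bulk ATAC-seq was run as two biological replicates, each with two technical replicates. Genes linked to differentially accessible peaks were overlapped with single-cell H3K27M glioma metaprograms.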

BRG1 = BRG1 (Homo sapiens, UniProt P51532); assay: SILAC quantitative proteomics in BT869 neurospheres; assay type: cell-based; details: BT869, 1 μmol/L, 2 days of treatment
How it was run: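 BT869 cells were SILAC-labelled for 5 passages in custom TSM medium with heavy (13C615N2 lysine, 13C615N4 arginine) or light amino acids; incorporation was >95%. Cells (1.5 × 106) were seeded 1 day ahead, then given DMSO (light) or 1 μmol/L degrader (heavy) for 48 h. Lysis was in RIPA with protease inhibitors, benzonase and 1 mmol/L DTT. BCA-matched lysates were mixed 1:1. Significance came from a heteroscedastic two-tailed t test.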

[2] = Kinetic solubility analysis; assay type: physicochemical; details: PBS, pH 7.4, aqueous buffer, kinetic from dmso stock
How it was run: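 Test compound as a 10 mmol/L DMSO stock was diluted into 50 mmol/L PBS, pH 7.4, to a final 200 μmol/L. This was done in the lower chamber of filter vials by a contract laboratory.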

[3] = Pharmacokinetic study, drug in plasma and brain after intraperitoneal dose; assay type: in vivo, CD1 mice; details: after intraperitoneal administration, mass spectrometry
How it was run: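 Female CD1 mice, three per time point, received a single i.p. dose of test compound in 10% hydroxypropyl β-cyclodextrin in sterile water. Plasma and brain were collected at 30 min, 2 h and 4 h and quantified by LC/MS-MS. Parameters came from a noncompartmental model.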

[4] = Plasma level after a single subcutaneous injection; assay type: in vivo; details: single subcutaneous injection of 50 mg/kg
[5] = test system: BT869 (H3.3K27M-glioma) subcutaneous tumors; assay: Subcutaneous xenograft, BT869; assay type: in vivo, NSG mice
How it was run: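 Female NSG mice aged about 6–8 weeks were implanted with BT869 cells, 3 × 10^6 in PBS/Matrigel, into the right flank. Groups of 10 received the degrader at 50 mg/kg i.p. daily or vehicle for up to 60 days. BRG1 immunostaining was scored as nuclear DAB OD mean.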

[6] = test system: SW-13 BRG1/BRM-deficient adrenocortical carcinoma cell line; assay: Cell viability in BRG1/BRM-deficient control cell line; assay type: cell-based; details: Homo sapiens, SW13
How it was run: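 SW-13 cells were dosed with test compound at 24 and 96 h after plating, across 10 nmol/L to 10 μmol/L. Viability was read by CellTiter-Glo 7 days after drug exposure. Concentrations were log10-transformed and responses normalized to DMSO controls. Log IC50 was interpolated from a variable-slope least-squares fit.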

Chain of BRG1 (P51532 whole entry): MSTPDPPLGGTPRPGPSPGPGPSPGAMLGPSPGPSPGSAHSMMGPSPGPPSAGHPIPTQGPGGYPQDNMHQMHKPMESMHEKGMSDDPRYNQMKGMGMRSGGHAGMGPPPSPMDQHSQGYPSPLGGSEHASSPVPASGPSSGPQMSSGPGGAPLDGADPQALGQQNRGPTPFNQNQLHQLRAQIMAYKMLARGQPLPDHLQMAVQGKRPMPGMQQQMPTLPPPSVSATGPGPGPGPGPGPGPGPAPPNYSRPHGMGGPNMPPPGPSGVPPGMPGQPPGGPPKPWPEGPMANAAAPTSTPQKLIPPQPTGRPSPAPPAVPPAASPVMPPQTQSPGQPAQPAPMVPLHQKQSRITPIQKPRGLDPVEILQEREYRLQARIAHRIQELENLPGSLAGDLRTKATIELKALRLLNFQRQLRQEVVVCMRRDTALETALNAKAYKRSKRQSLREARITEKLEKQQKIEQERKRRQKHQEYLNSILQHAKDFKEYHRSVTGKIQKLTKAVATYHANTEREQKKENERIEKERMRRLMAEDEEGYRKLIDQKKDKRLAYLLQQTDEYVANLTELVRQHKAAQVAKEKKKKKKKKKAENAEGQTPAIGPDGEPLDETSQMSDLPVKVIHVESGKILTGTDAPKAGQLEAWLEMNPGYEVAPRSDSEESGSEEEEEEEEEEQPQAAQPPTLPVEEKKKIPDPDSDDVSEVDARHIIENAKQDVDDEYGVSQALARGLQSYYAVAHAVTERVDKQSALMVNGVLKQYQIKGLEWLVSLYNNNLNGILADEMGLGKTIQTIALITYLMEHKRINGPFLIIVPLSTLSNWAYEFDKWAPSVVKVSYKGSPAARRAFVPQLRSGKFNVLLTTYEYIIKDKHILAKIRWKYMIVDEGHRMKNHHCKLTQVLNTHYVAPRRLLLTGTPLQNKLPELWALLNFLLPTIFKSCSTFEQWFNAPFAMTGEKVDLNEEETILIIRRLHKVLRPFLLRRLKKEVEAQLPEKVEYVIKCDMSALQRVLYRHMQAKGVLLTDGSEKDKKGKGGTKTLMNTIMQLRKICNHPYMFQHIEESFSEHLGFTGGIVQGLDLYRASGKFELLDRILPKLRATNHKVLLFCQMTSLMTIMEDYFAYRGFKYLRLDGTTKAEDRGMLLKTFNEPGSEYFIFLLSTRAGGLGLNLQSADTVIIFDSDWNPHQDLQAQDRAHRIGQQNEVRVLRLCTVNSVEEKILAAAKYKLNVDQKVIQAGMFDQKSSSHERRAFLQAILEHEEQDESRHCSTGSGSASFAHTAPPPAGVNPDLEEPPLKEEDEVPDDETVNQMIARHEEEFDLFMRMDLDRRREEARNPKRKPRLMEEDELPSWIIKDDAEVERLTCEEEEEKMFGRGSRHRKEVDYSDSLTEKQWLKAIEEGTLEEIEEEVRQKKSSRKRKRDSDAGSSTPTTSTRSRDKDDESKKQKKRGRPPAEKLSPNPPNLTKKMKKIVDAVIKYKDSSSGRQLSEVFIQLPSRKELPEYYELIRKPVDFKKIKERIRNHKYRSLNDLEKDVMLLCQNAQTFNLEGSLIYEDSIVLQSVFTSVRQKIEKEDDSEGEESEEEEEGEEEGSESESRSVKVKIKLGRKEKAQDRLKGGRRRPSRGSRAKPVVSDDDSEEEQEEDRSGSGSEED

Row | Compound | Time to degradation of BRG1/BRM (BRG1/BRM; SU-DIPGXIIIP* cells) [h] | Lowest concentration degrading BRG1/BRM (BRG1/BRM; SU-DIPGXIIIP* cells, 6 hours) [nmol/L] | DNA accessibility at BRG1 binding sites (ATAC-seq) [1] | Proteins degraded (SILAC) (BRG1) | Time to complete degradation of BRG1/BRM (BRG1/BRM; BT869 cells) [h] | Time to complete degradation of BRG1/BRM (BRG1/BRM; HSJD-DIPG007 cells) [h] | Time to complete degradation of BRG1/BRM (BRG1/BRM; SU-DIPGXIIIP* cells) [h] | solubility at 24 h [2] [µM] | Blood–brain barrier penetrance [3] | Plasma levels [4] [ng/mL] | Plasma levels ([4]; converted from ng/mL) [nM] | Degradation of BRG1 in treated tumors ([5]; BT869 s.c., 50 mg/kg i.p. daily, versus vehicle) | Body weight and toxic effects (plasma, liver, spleen) ([5]; mice treated for 45 days, Compound 14 20 mg/kg i.p. daily, JQ-dS-4 50 mg/kg i.p. daily) | IC50 [6] [µM]
1 | Cc1ncsc1-c1ccc([C@H](C)NC(=O)[C@@H]2C[C@@H](O)CN2C(=O)[C@@H](NC(=O)CN2CCN(c3cc(-c4ccccc4O)nnc3N)CC2)C(C)(C)C)cc1 [AU-15330, reference compound] | ≤ 6 | 500 | decrease in DNA accessibility at BRG1 binding sites |  |  |  |  |  |  |  |  |  |  | 
2 | O=C1CCC(N2C(=O)c3cccc(NCCCCNC(=O)c4cccc(C#Cc5cc(NC(=O)Nc6ccnc(Cl)c6)ccn5)c4)c3C2=O)C(=O)N1 (stereo not drawn) [JQ-dS-4, 3-((4-(3-(2-chloropyridin-4-yl)ureido)pyridin-2-yl)ethynyl)-N-(4-((2-(2,6-dioxopiperidin-3-yl)-1,3-dioxoisoindolin-4-yl)amino)butyl)benzamide] |  |  | decrease in DNA accessibility at BRG1 binding sites | BRG1 was one of the top significant proteins degraded | 48 | 72 | 72 | < 1.56 | limited penetration into brain tissue | 240 | ~300 | negligible degradation of BRG1 | did not observe any significant changes in body weight or toxic effects | 6
